For data set [1], the system named is Balamuthia mandrillaris. The data set is described as follows: Antimicrobial activity against Balamuthia mandrillaris ATCC 50209 infected in HBMEC assessed as inhibition of amoeba-induced cytopathogenicity at 10 ug/mL after 24 hrs by LDH release assay. As to conditions: ATCC 50209, 24 h. It counts as functional. In short, it runs like this: (§1)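 B. mandrillaris ATCC 50209 (grown on host-cell feeder layers) pretreated with drug for 45 min in serum-free medium, then added at 10^5 amoebae/well, with inhibitor still present, to primary HBMEC monolayers (RPMI 1640, 10% FBS, 10% NuSerum). Incubation at 37°C, 5% CO2, up to 24 h. Cytotoxicity read as LDH release into supernatant. Percent inhibition is relative to amoebae alone; mean ± SE.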
For orientation: Cytopathic effects are the visible damage that an infection or toxin causes in cultured cells.

Data set [2] concerns Balamuthia mandrillaris. The data set is described as follows: Antimicrobial activity against Balamuthia mandrillaris ATCC 50209 infected in HBMEC assessed as inhibition of amoeba-induced cytopathogenicity at 5 ug/mL after 24 hrs by LDH release assay. To be noted: ATCC 50209, 24 h. It counts as functional. In short, it runs like this: as §1
For data set [3], the system named is Balamuthia mandrillaris. Put plainly: Antimicrobial activity against Balamuthia mandrillaris ATCC 50209 infected in HBMEC assessed as inhibition of encystment at 10 ug/mL after 7 days. It counts as functional. To be noted: ATCC 50209, 168 h. In short, it runs like this: (§2)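 Trophozoites (>95%) held at 2 × 10^5/ml in RPMI 1640 with drug at 37°C for 48 h. SDS (0.5% final) lyses the remaining trophozoites, and a hemocytometer count is taken before and after SDS. % encystment = post-SDS/pre-SDS × 100, and percent inhibition is calculated from it; mean ± SE. For viability, cysts made before SDS were placed on HBMEC monolayers for up to 7 days and watched for trophozoite emergence.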

The test system of data set [4] is Balamuthia mandrillaris. Put plainly: Antimicrobial activity against Balamuthia mandrillaris ATCC 50209 infected in HBMEC assessed as inhibition of encystment at 5 ug/mL after 7 days. The data set is classed as functional. As to conditions: ATCC 50209, 168 h. The essentials:
as §2

The nature of data set [5]: Cytotoxicity against HBMEC assessed as LDH release at 10 ug/mL. As to conditions: human.
Data set [6] has as its system Balamuthia mandrillaris. The data set is described as follows: Antimicrobial activity against Balamuthia mandrillaris ATCC 50209 infected in HBMEC assessed as inhibition of amoeba-induced cytopathogenicity at 200 uM after 24 hrs by LDH release assay. To be noted: ATCC 50209, 24 h. The data set is classed as functional. The essentials: as §1
For data set [7], the system named is Balamuthia mandrillaris. Put plainly: Antimicrobial activity against Balamuthia mandrillaris ATCC 50209 infected in HBMEC assessed as inhibition of encystment at 100 uM after 7 days. It counts as functional. As to conditions: ATCC 50209, 168 h. In short, it runs like this:
as §2

Data set [8] relates to Balamuthia mandrillaris. Put plainly: Antimicrobial activity against Balamuthia mandrillaris ATCC 50209 infected in HBMEC assessed as inhibition of amoeba-induced cytopathogenicity at 100 uM after 24 hrs by LDH release assay. The data set is classed as functional. To be noted: ATCC 50209, 24 h. In short, it runs like this: as §1
Data set [9] concerns Balamuthia mandrillaris. The data set is described as follows: Antimicrobial activity against Balamuthia mandrillaris ATCC 50209 infected in HBMEC assessed as inhibition of encystment at 500 uM after 7 days. As to conditions: ATCC 50209, 168 h. The data set is classed as functional. In short, it runs like this:
as §2

Data set [10] relates to Balamuthia mandrillaris. Put plainly: Antimicrobial activity against Balamuthia mandrillaris ATCC 50209 infected in HBMEC assessed as inhibition of encystment at 200 uM after 7 days. As to conditions: ATCC 50209, 168 h. It counts as functional. The essentials: as §2
The test system of data set [11] is Balamuthia mandrillaris. Put plainly: Antimicrobial activity against Balamuthia mandrillaris ATCC 50209 infected in HBMEC assessed as inhibition of amoeba-induced cytopathogenicity at 50 uM after 24 hrs by LDH release assay. The data set is classed as functional. To be noted: ATCC 50209, 24 h. In short, it runs like this:
as §1

The subject of data set [12] is Balamuthia mandrillaris. Put plainly: Antimicrobial activity against Balamuthia mandrillaris ATCC 50209 infected in HBMEC assessed as inhibition of encystment at 10 uM […]. The data set is classed as functional. The essentials:
as §2

Data set [13] concerns Balamuthia mandrillaris. Put plainly: Antimicrobial activity against Balamuthia mandrillaris ATCC 50209 infected in HBMEC assessed as inhibition of encystment at 50 uM after 7 days. It counts as functional. To be noted: ATCC 50209, 168 h. The essentials: as §2
Data set [14] relates to Balamuthia mandrillaris. The data set is described as follows: Antimicrobial activity against Balamuthia mandrillaris ATCC 50209 infected in HBMEC assessed as inhibition of amoeba-induced cytopathogenicity at 10 uM after 24 hrs by LDH release assay. It counts as functional. To be noted: ATCC 50209, 24 h. The essentials: as §1

Take `Nc1nc(=O)[nH]cc1F` [FLUCYTOSINE]: the inhibition (usually the change of the read-out against control, counted positive when it falls) at 10 µg/mL with Balamuthia mandrillaris [1] is 61%; in the data set with Balamuthia mandrillaris [3] it was 56%. Further, the inhibition at 5 µg/mL with Balamuthia mandrillaris [2] came to 20%; in the data set with Balamuthia mandrillaris [4], 43%.
Turning to `CC(=O)N1CCN(c2ccc(OCC3COC(Cn4ccnc4)(c4ccc(Cl)cc4Cl)O3)cc2)CC1` (configuration not stated) [KETOCONAZOLE], the Activity in data set [5] was less than 5%. For the same compound, the inhibition at 10 µg/mL in the data set with Balamuthia mandrillaris [1] came out at 88.5%; in the data set on Balamuthia mandrillaris [3], 0%. Also, the inhibition at 5 µg/mL with Balamuthia mandrillaris [2] came to 14%; in the data set on Balamuthia mandrillaris [4] it was 0%.
Regarding `C[C@@H]1CC[C@H]2[C@@H](C)C(=O)O[C@@H]3O[C@@]4(C)CC[C@@H]1[C@]32OO4` [ARTEMISININ], the inhibition at 10 µg/mL is 45% in the data set with Balamuthia mandrillaris [1] and 52% in the data set on Balamuthia mandrillaris [3]. Besides, the inhibition at 5 µg/mL with Balamuthia mandrillaris [2] was found to be 34%; in the data set on Balamuthia mandrillaris [4], 37%.
As for `C[C@@H]1C[C@@H]([C@H](O)CC2CC(=O)NC(=O)C2)C(=O)[C@@H](C)C1` [CYCLOHEXIMIDE], the figures for the inhibition at 200 µM in the data set with Balamuthia mandrillaris [6] and in the data set on Balamuthia mandrillaris [10] were 0% and 95%, respectively. The inhibition at 100 µM in the data set on Balamuthia mandrillaris [7] worked out at 94%; in the data set with Balamuthia mandrillaris [8], 44%. In the data set on Balamuthia mandrillaris [9], the inhibition at 500 µM worked out at 98.4%.
With `CCC[C@@H]1C[C@@H](C(=O)N[C@@H]([C@H]2O[C@H](SC)[C@H](O)[C@@H](O)[C@H]2O)[C@H](C)Cl)N(C)C1` [CLINDAMYCIN], the inhibition at 10 µg/mL in the data set on Balamuthia mandrillaris [1] was 10%; with Balamuthia mandrillaris [3], 0%. Further, the inhibition at 5 µg/mL in the data set with Balamuthia mandrillaris [2] stood at 16%; in the data set with Balamuthia mandrillaris [4], 4%.
Turning to `C=C1[C@@H](C)[C@H]2[C@H](Cc3ccccc3)NC(=O)[C@]23[C@H](OC(C)=O)/C=C/[C@@](C)(O)C(=O)[C@@H](C)C/C=C/[C@H]3[C@@H]1O` [CYTOCHALASIN D], the results for the inhibition at 50 µM with Balamuthia mandrillaris [11] and in the data set with Balamuthia mandrillaris [13] were 42% and 64%, respectively. In addition, the inhibition at 10 µM worked out at 42% with Balamuthia mandrillaris [12] and 13% in the data set on Balamuthia mandrillaris [14]. For the same compound, the inhibition at 100 µM in the data set with Balamuthia mandrillaris [7] came to 76%.
